Experimental data taken from ChEMBL document CHEMBL4371029, “Design, synthesis and evaluation of N2,N4-diaminoquinazoline based inhibitors of phosphodiesterase type 5” (Bioorg Med Chem Lett, 2019).
In brackets after ≈: the same amount, converted by molar mass.

Key:
[1] = target: cGMP-specific 3',5'-cyclic phosphodiesterase (Rattus norvegicus, UniProt O54735); test: Inhibition of rat lung PDE5 using [3H]cGMP as substrate measured after 10 mins by scintillation counting method
[2] = Selectivity index, ratio of IC50 for histone activated chicken PDE6 to IC50 for rat lung PDE5
[3] = Selectivity index, ratio of IC50 for human A549 cells to IC50 for rat lung PDE5
[4] = Equilibrium solubility of the compound in pH 7.4 phosphate buffer saline at 1 mg sonicated for 1 hr followed by 6 hrs incubation by shake flask method; format: physicochemical; details: phosphate buffered saline
[5] = Inhibition of histone activated chicken PDE6 using [3H]cGMP as substrate measured after 10 mins by scintillation counting method; parameters: species or system Gallus gallus
In short: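 Radioactive enzyme assay adapted from Sonnenburg et al. IC50 is the concentration giving 50% enzyme inhibition. Percent inhibition at the highest concentration tested is also recorded.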

A549 = test: Cytotoxicity against human A549 cells after 72 hrs by MTT assay; format: cell-based; details: A549, 72 h
In short: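 A549 adenocarcinomic human alveolar basal epithelial cells (ATCC CCL-185). Viability read by MTT; result expressed as IC50.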

Artery = test: Vasorelaxant activity in Wistar rat endothelium intact pulmonary artery rings assessed as inhibition of phenylephrine-induced contraction; format: functional, tissue-based

Compound | IC50 [1] [µM] | Ratio IC50 [2] | Ratio IC50 [3] | solubility thermodynamic at 6 h [4] [µM] | IC50 [5] [µM] | IC50 (A549) [µM] | EC50 (Artery) [µM]
COc1cc2nc(Nc3cccc(S(N)(=O)=O)c3)nc(NCc3ccccc3)c2cc1OC | 0.218 |  |  |  |  |  | 
NS(=O)(=O)c1cccc(Nc2nc(NCc3ccco3)c3ccccc3n2)c1 | 0.116 | 1.64 | 232 | 380 (≈ 150 µg/mL) | 0.19 | 26.9 | 
NC(=O)c1ccc(Nc2nc(NCc3cccs3)c3ccccc3n2)cc1 | 0.177 |  |  |  |  |  | 
c1ccc(CNc2nc(Nc3ccccc3)nc3ccccc23)cc1 | 1.38 | 0.65 | 9 | 410 (≈ 134 µg/mL) | 0.89 | 12.3 | 
COc1cccc(CNc2nc(Nc3cccc(S(N)(=O)=O)c3)nc3cc(OC)c(OC)cc23)c1 | 0.443 |  |  |  |  |  | 
COc1cccc(CNc2nc(Nc3cccc(S(N)(=O)=O)c3)nc3ccccc23)c1 | 0.35 |  |  |  |  |  | 
Clc1cnc(Nc2ccccc2)nc1NCc1ccccc1 | > 10 |  |  |  | 33.5 |  | 
NS(=O)(=O)c1cccc(Nc2nc(NCc3ccccc3)c3ccccc3n2)c1 | 0.072 | 4.61 | 155 | 1370 (≈ 556 µg/mL) | 0.332 | 11.2 | 1.63
NS(=O)(=O)c1ccc(Nc2nc(NCc3ccccc3)c3ccccc3n2)cc1 | 0.946 |  |  |  |  |  | 
CN(C)S(=O)(=O)c1ccc(Nc2nc(NCc3ccccc3)c3ccccc3n2)cc1 | 1.26 |  |  |  |  |  | 
CCCc1nn(C)c2c(=O)[nH]c(-c3cc(S(=O)(=O)N4CCN(C)CC4)ccc3OCC)nc12 |  |  |  |  | 0.013 |  | 0.14
Cc1cc(Nc2nc(Nc3cccc(S(N)(=O)=O)c3)nc3ccccc23)n[nH]1 | 3.71 |  |  |  |  |  | 
NS(=O)(=O)c1ccc(Nc2nc(NCc3cccs3)c3ccccc3n2)cc1 | 0.224 |  |  |  |  |  | 
COc1cc2nc(Nc3cccc(S(N)(=O)=O)c3)nc(NCc3ccco3)c2cc1OC | 0.284 |  |  |  |  |  | 
NS(=O)(=O)c1cccc(Nc2nc(NCc3cccs3)c3ccccc3n2)c1 | 0.089 | 4.04 | 169 | 340 (≈ 140 µg/mL) | 0.36 | 15 | 2.28
O=C(Nc1ccccc1)Nc1ccc(Nc2nc(NCc3cccs3)c3ccccc3n2)cc1 | 0.775 |  |  |  |  |  | 
c1ccc(CNc2nc(Nc3ccc(N4CCOCC4)cc3)nc3ccccc23)cc1 | 0.525 | 0.86 | 23 | 600 (≈ 247 µg/mL) | 0.45 | 12.1 | 
c1ccc(Nc2nc(NCc3cccs3)c3ccccc3n2)cc1 | 1.44 |  |  |  |  |  | 
c1csc(CNc2nc(Nc3ccc(N4CCOCC4)cc3)nc3ccccc23)c1 | 0.514 | 1.19 | 22 | 480 (≈ 200 µg/mL) | 0.61 | 11.4 | 
COc1cc2nc(Nc3cccc(S(N)(=O)=O)c3)nc(NCc3cccs3)c2cc1OC | 0.555 |  |  |  |  |  | 
NC(=O)c1cccc(Nc2nc(NCc3cccs3)c3ccccc3n2)c1 | 0.29 |  |  |  |  |  | 
